For experiment [1], the target named is T1, Glucagon receptor (Homo sapiens, UniProt P47871). As to the kind of experiment: Antagonist activity at human GCGR assessed as inhibition of glucagon-induced cAMP accumulation in cell-based assay. It counts as functional. In outline: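 Cell line expressing the human glucagon receptor. Antagonism was measured as inhibition of glucagon-induced cAMP production. […] Values are geometric means of n ≥ 2 determinations.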
In general terms: cAMP levels reflect the balance of adenylyl cyclase and phosphodiesterase activity.

For experiment [2], the target named is T1, Glucagon receptor. The experiment can be described thus: Displacement of [125I]Glucagon-Cex from human GCGR. In outline: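 Displacement of [125I]glucagon-Cex from membranes containing the human glucagon receptor, run with 0.2% BSA. Values are geometric means of n ≥ 2 determinations.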

Each structure is given as a SMILES string. Some results are limits rather than exact numbers.

T1 sequence (P47871 whole entry): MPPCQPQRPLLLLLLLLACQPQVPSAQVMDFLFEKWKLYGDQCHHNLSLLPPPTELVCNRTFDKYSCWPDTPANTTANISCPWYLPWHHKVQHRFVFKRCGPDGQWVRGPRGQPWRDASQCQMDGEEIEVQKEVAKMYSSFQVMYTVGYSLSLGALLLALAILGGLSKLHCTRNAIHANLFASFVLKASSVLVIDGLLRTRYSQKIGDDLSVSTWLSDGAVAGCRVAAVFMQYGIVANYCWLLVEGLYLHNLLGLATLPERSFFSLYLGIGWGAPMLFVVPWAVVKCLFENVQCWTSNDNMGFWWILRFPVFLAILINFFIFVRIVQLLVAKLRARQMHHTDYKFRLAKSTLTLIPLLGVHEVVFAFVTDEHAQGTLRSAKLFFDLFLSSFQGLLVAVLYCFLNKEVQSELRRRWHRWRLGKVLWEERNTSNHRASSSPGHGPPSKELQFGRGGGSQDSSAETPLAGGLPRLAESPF

As usually defined, the Kb is the affinity of an antagonist, worked out from how it opposes an agonist. Usually Ki stands for a measure of affinity in units of concentration, obtained from inhibition or displacement. Regarding `CCCc1c(C(C)C)cc(C(C)C)c(C(C)O)c1-c1ccc(F)cc1` (stereo not drawn), the Kb on Glucagon receptor [1] came out at 0.078 µM. At Glucagon receptor [2], this molecule came in with a Ki of 0.356 µM.
`O=C(NC[C@@H](O)C(=O)O)c1ccc(CN(C(=O)Nc2cc(Cl)cc(Cl)c2)c2ccc(C3=CCCCC3)cc2)cc1`: the Kb on Glucagon receptor [1] was determined as 0.43 µM. In addition, at Glucagon receptor [2], the Ki turned out to be 0.085 µM.
For `CCCC(Oc1cnn(-c2ccccc2C)c1)c1ccc(C(=O)NCCC(=O)O)cc1` (racemic), in that order: above 23.6 µM and 14.7 µM.
Consider `CCCC(Oc1cnn(-c2cccc(C)c2)c1)c1ccc(C(=O)NCCC(=O)O)cc1` (racemic), for which the Kb on Glucagon receptor [1] was above 20.9 µM. For the same molecule, at Glucagon receptor [2], the Ki was found to be 1.11 µM.
For `CCCC(Oc1cnn(-c2ccc(C)cc2)c1)c1ccc(C(=O)NCCC(=O)O)cc1` (racemic), in that order: above 12.9 µM and 0.968 µM.
As for `CCCC(Oc1cnn(-c2cccc(CC)c2)c1)c1ccc(C(=O)NCCC(=O)O)cc1` (racemic), the Kb on Glucagon receptor [1] came to 4.53 µM. On Glucagon receptor [2], this molecule yielded an inhibition constant (Ki) of 0.556 µM.
With `CCCC(Oc1cnn(-c2ccc(CC)cc2)c1)c1ccc(C(=O)NCCC(=O)O)cc1` (racemic), the Kb on Glucagon receptor [1] stood at 3.42 µM. On Glucagon receptor [2], the affinity, expressed as Ki, was 0.214 µM.
As for `CCCC(Oc1cnn(-c2cccc(Cl)c2)c1)c1ccc(C(=O)NCCC(=O)O)cc1` (racemic), the antagonist dissociation constant (Kb) on Glucagon receptor [1] was 16.9 µM. Further, the Ki at Glucagon receptor [2] amounted to 1.09 µM.
With `CCCC(Oc1cnn(-c2ccc(Cl)cc2)c1)c1ccc(C(=O)NCCC(=O)O)cc1` (racemic), the Kb at Glucagon receptor [1] was above 7.52 µM. On Glucagon receptor [2], the Ki came out at 0.6 µM.
`CCCC(Oc1cnn(-c2cccc(OC)c2)c1)c1ccc(C(=O)NCCC(=O)O)cc1` (racemic): the antagonist dissociation constant (Kb) on Glucagon receptor [1] is above 19.1 µM. This molecule also came in with a Ki on Glucagon receptor [2] of 2.16 µM.
For `CCCC(Oc1cnn(-c2ccc(OC)cc2)c1)c1ccc(C(=O)NCCC(=O)O)cc1` (racemic), in that order: above 21.3 µM and 1.98 µM.
Regarding `CCCC(Oc1cnn(-c2ccc(C(F)(F)F)cc2)c1)c1ccc(C(=O)NCCC(=O)O)cc1` (racemic) [listing 1 of 2 here], the Ki on Glucagon receptor [2] turned out to be 0.126 µM.
As to `CCCC(Oc1cnn(-c2ccc(C(F)(F)F)cn2)c1)c1ccc(C(=O)NCCC(=O)O)cc1` (racemic), at Glucagon receptor [1], the Kb came out at 16.4 µM. This molecule came in with an inhibition constant (Ki) at Glucagon receptor [2] of 1.19 µM.
For the molecule `CCCC(Oc1cnn(-c2ccc(C(F)(F)F)nc2)c1)c1ccc(C(=O)NCCC(=O)O)cc1` (racemic), the Kb on Glucagon receptor [1] came out at 21.5 µM. This molecule had a Ki at Glucagon receptor [2] of 1.45 µM.
In the case of `CCCC(Oc1cnn(-c2ccc(C(F)(F)F)cc2)c1)c1ccc(C(=O)NCCC(=O)O)cc1` (racemic) [listing 2 of 2 here], the Kb at Glucagon receptor [1] stood at 0.992 µM.

(Values after ChEMBL document CHEMBL1933020, “A novel series of glucagon receptor antagonists with reduced molecular weight and lipophilicity” (Bioorg Med Chem Lett, 2012).)
